In ChEMBL document CHEMBL3351960, “Lumazine peptides penilumamides B-D and the cyclic pentapeptide asperpeptide A from a gorgonian-derived Aspergillus sp. fungus” (2014):
Values after ≈ are worked out from the molar mass of the structure shown. Active and inactive are the calls of the source. No cut-off for these calls is given here. *1 amine or outer side, *2 acyl side, *3 side chain or, on linkers, in order; H or OH if unused. Where a SMILES comes first, the peptide text is derived from it. [ ]: non-standard residue; d: D form. X1 = O=C(c1cc(O)ccc1N[*:1])[*:2]

How the values were obtained:
[1] = system: Staphylococcus epidermidis; experiment: Antibacterial activity against Staphylococcus epidermidis; format: functional
Outline: (§1)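 Run by a previously published antibacterial method against a 10-strain panel, with ciprofloxacin as positive control.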

[2] = system: Bacillus cereus; experiment: Antibacterial activity against Bacillus cereus; format: functional; outline: as §1
[3] = system: Vibrio parahaemolyticus; experiment: Antibacterial activity against Vibrio parahaemolyticus; format: functional, organism-based; outline: as §1
[4] = system: Pseudomonas aeruginosa; experiment: Antibacterial activity against Pseudomonas aeruginosa; format: functional, organism-based; outline: as §1
[5] = system: A549; experiment: Cytotoxicity against human A549 cells by SRB assay; format: functional, cell-based
Outline: (§2)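 A549 lung carcinoma, HCT-116 colorectal cancer and HeLa cervical carcinoma cells were scored by sulforhodamine B assay, with adriamycin as positive control.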

[6] = system: HCT-116; experiment: Cytotoxicity against human HCT116 cells by SRB assay; format: functional, cell-based; outline: as §2
[7] = system: HL-60; experiment: Cytotoxicity against human HL60 cells by MTT assay; format: functional, cell-based
Outline: (§3)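 K562 erythroleukemia and HL-60 promyelocytic leukemia cells were scored by MTT method, with adriamycin as positive control.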

[8] = system: Nocardia brasiliensis; experiment: Antibacterial activity against Nocardia brasiliensis; format: functional, organism-based; outline: as §1
[9] = system: Salmonella enterica; experiment: Antibacterial activity against Salmonella enterica; format: functional, organism-based; outline: as §1
[10] = system: Human alphaherpesvirus 1; experiment: Antiviral activity against HSV1; format: functional, organism-based
Outline: (§4)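 Tested against RSV and HSV-1 by established procedures, with ribavirin as positive control.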

[11] = system: Kocuria rhizophila; experiment: Antibacterial activity against Kocuria rhizophila; format: functional, organism-based; outline: as §1
[12] = system: Respiratory syncytial virus; experiment: Antiviral activity against respiratory syncytial virus; format: functional, organism-based; outline: as §4
[13] = system: K562; experiment: Cytotoxicity against human K562 cells by MTT assay; format: functional, cell-based; outline: as §3
[14] = system: Escherichia coli; experiment: Antibacterial activity against Escherichia coli; format: functional, organism-based; outline: as §1
[15] = system: Acetylcholinesterase; experiment: Inhibition of AChE (unknown origin) by Ellman's method; conditions: Homo sapiens
[16] = system: HeLa; experiment: Cytotoxicity against human HeLa cells by SRB assay; format: functional, cell-based; outline: as §2
[17] = system: Staphylococcus aureus; experiment: Antibacterial activity against Staphylococcus aureus; format: functional, organism-based; outline: as §1
[18] = system: Pseudomonas putida; experiment: Antibacterial activity against Pseudomonas putida; format: functional, organism-based; outline: as §1

## C[C@@H]1NC(=O)[C@H](Cc2ccc(O)cc2)NC(=O)c2cc(O)ccc2NC(=O)[C@@H]2CCCN2C(=O)[C@H](C)NC1=O (cyclo(AAP[X1]Y))
[1]
  MIC: 12.5 µM (≈ 6.72 µg/mL)
[2]
  MIC: 12.5 µM (≈ 6.72 µg/mL)

## COC(=O)c1ccccc1NC(=O)[C@H](CC[S+](C)[O-])NC(=O)c1cnc2c(n1)c(=O)n(C)c(=O)n2C (some centres undefined)
[3]
  Activity: inactive
[4]
  Activity: inactive
[5]
  Activity: inactive
[6]
  Activity: inactive
[1]
  Activity: inactive
[7]
  Activity: inactive
[8]
  Activity: inactive
[2]
  Activity: inactive
[9]
  Activity: inactive
[10]
  Activity: inactive
[11]
  Activity: inactive
[12]
  Activity: inactive
[13]
  Activity: inactive
[14]
  Activity: inactive
[15]
  inhibition: inactive
[16]
  Activity: inactive
[17]
  Activity: inactive
[18]
  Activity: inactive

## COC(=O)c1ccccc1NC(=O)[C@H](CCSC)NC(=O)c1cnc2c(n1)c(=O)n(C)c(=O)n2C
[3]
  Activity: inactive
[4]
  Activity: inactive
[5]
  Activity: inactive
[6]
  Activity: inactive
[1]
  Activity: inactive
[7]
  Activity: inactive
[8]
  Activity: inactive
[2]
  Activity: inactive
[9]
  Activity: inactive
[10]
  Activity: inactive
[11]
  Activity: inactive
[12]
  Activity: inactive
[13]
  Activity: inactive
[14]
  Activity: inactive
[15]
  inhibition: inactive
[16]
  Activity: inactive
[17]
  Activity: inactive
[18]
  Activity: inactive

## COC(=O)c1ccccc1NC(=O)[C@H](CCS(C)(=O)=O)NC(=O)c1cnc2c(n1)c(=O)n(C)c(=O)n2C
[3]
  Activity: inactive
[4]
  Activity: inactive
[5]
  Activity: inactive
[6]
  Activity: inactive
[1]
  Activity: inactive
[7]
  Activity: inactive
[8]
  Activity: inactive
[2]
  Activity: inactive
[9]
  Activity: inactive
[10]
  Activity: inactive
[11]
  Activity: inactive
[12]
  Activity: inactive
[13]
  Activity: inactive
[14]
  Activity: inactive
[15]
  inhibition: inactive
[16]
  Activity: inactive
[17]
  Activity: inactive
[18]
  Activity: inactive

## C[C@H](NC(=O)c1cnc2c(n1)c(=O)n(C)c(=O)n2C)C(=O)Nc1ccccc1C(N)=O
[3]
  Activity: inactive
[4]
  Activity: inactive
[5]
  Activity: inactive
[6]
  Activity: inactive
[1]
  Activity: inactive
[7]
  Activity: inactive
[8]
  Activity: inactive
[2]
  Activity: inactive
[9]
  Activity: inactive
[10]
  Activity: inactive
[11]
  Activity: inactive
[12]
  Activity: inactive
[13]
  Activity: inactive
[14]
  Activity: inactive
[15]
  inhibition: inactive
[16]
  Activity: inactive
[17]
  Activity: inactive
[18]
  Activity: inactive
